Values joined by “and” are separate entries in the source; they are usually repeats but may differ in a detail not shown here. Equal values may be shown once.
Key:
U2OS = assay: Multiplex assay against U2OS; assay type: toxicity, cell-based; details: human
Outline: (§1)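 Phenotypes for tubulin, mitochondrial mass and membrane permeability are expressed as per cents of healthy-nucleus cells. Cells were stained live at seeding with Hoechst33342, BioTracker Green Microtubule Cytoskeleton Dye, MitoTracker Red and Annexin V Alexa Fluor 680, then imaged after compound addition on a CQ1 microscope at 37°C and 5% CO2. Machine-learning gating in CellPathfinder separated Hoechst high-intensity objects from normal cells, divided normal cells by nuclear state (healthy, pyknosed, fragmented) and divided pyknosed cells into mitotic or apoptotic.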

Fibroblast = assay: Multiplex assay against human fibroblast; assay type: toxicity, cell-based; outline: as §1
[1] = 12 h, 1 µM, compound concentration 1 uM
[2] = 12 h, 10 µM, compound concentration 10 uM
[3] = 24 h, 1 µM, compound concentration 1 uM
[4] = 24 h, 10 µM, compound concentration 10 uM
[5] = 48 h, 1 µM, compound concentration 1 uM
[6] = 48 h, 10 µM, compound concentration 10 uM

## CCCCCN1C(=O)C2(COc3cc4c(cc32)OCO4)c2ccccc21 (configuration not stated)
U2OS; [1]
  Population Apoptotic (%): 29.41% and 64%
  Population Fragmented Nuclei (%): 1.7% and 1.92%
  Population Healthy Nuclei (%): 87.47% and 82.05%
  Population Hoechst High Intensity Objects (%): 0%
  Population Membrane Permeable-Phenotype (%): 0.49% and 3.91%
  Population Mitochondria Different-Phenotype (%): 0.24% and 7.81%
  Population Mitotic Cells (%): 70.59% and 36%
  Population Normal (%): 100%
  Population Pyknosed Nuclei (%): 10.83% and 16.03%
  Population Tubulin-Different-Phenotype (%): 0.49% and 0%
U2OS; [2]
  Population Apoptotic (%): 35.71% and 31.82%
  Population Fragmented Nuclei (%): 1.52% and 0%
  Population Healthy Nuclei (%): 91.37% and 84.93%
  Population Hoechst High Intensity Objects (%): 0%
  Population Membrane Permeable-Phenotype (%): 1.94% and 4.84%
  Population Mitotic Cells (%): 64.29% and 68.18%
  Population Normal (%): 100%
  Population Pyknosed Nuclei (%): 7.11% and 15.07%
  Population Tubulin-Different-Phenotype (%): 2.22% and 2.42%
  Total Cell Count: 394 and 146
U2OS; [3]
  Population Apoptotic (%): 41.07% and 40%
  Population Fragmented Nuclei (%): 1.74% and 2.44%
  Population Healthy Nuclei (%): 89.42% and 80.49%
  Population Hoechst High Intensity Objects (%): 0%
  Population Membrane Permeable-Phenotype (%): 0.88% and 2.42%
  Population Mitochondria Different-Phenotype (%): 0% and 7.27%
  Population Mitotic Cells (%): 58.93% and 60%
  Population Normal (%): 100%
  Population Pyknosed Nuclei (%): 8.85% and 17.07%
  Population Tubulin-Different-Phenotype (%): 0.18% and 1.82%
U2OS; [4]
  Population Apoptotic (%): 23.33% and 32.14%
  Population Fragmented Nuclei (%): 2.09% and 1.2%
  Population Healthy Nuclei (%): 86.5% and 81.93%
  Population Hoechst High Intensity Objects (%): 0%
  Population Membrane Permeable-Phenotype (%): 1.1% and 8.09%
  Population Mitotic Cells (%): 76.67% and 67.86%
  Population Normal (%): 100%
  Population Pyknosed Nuclei (%): 11.41% and 16.87%
  Population Tubulin-Different-Phenotype (%): 2.42% and 3.68%
U2OS; [5]
  Population Apoptotic (%): 40.17% and 47.5%
  Population Fragmented Nuclei (%): 3.56% and 1.97%
  Population Healthy Nuclei (%): 86.74% and 86.8%
  Population Hoechst High Intensity Objects (%): 0%
  Population Membrane Permeable-Phenotype (%): 0.86% and 1.29%
  Population Mitochondria Different-Phenotype (%): 0% and 3.56%
  Population Mitotic Cells (%): 59.83% and 52.5%
  Population Normal (%): 100%
  Population Pyknosed Nuclei (%): 9.69% and 11.24%
  Population Tubulin-Different-Phenotype (%): 0.38% and 0.97%
U2OS; [6]
  Population Apoptotic (%): 41.89% and 71.05%
  Population Fragmented Nuclei (%): 2.63% and 1.47%
  Population Healthy Nuclei (%): 89.58% and 84.56%
  Population Hoechst High Intensity Objects (%): 0%
  Population Membrane Permeable-Phenotype (%): 0.71% and 3.91%
  Population Mitotic Cells (%): 58.11% and 28.95%
  Population Normal (%): 100%
  Population Pyknosed Nuclei (%): 7.79% and 13.97%
  Population Tubulin-Different-Phenotype (%): 1.29% and 1.74%
Fibroblast; [1]
  Population Apoptotic (%): 17.31% and 20.59%
  Population Fragmented Nuclei (%): 11.05% and 2.26%
  Population Healthy Nuclei (%): 61.58% and 82.35%
  Population Hoechst High Intensity Objects (%): 0%
  Population Membrane Permeable-Phenotype (%): 2.56% and 3.85%
  Population Mitochondria Different-Phenotype (%): 11.97% and 6.04%
  Population Mitotic Cells (%): 82.69% and 79.41%
  Population Normal (%): 100%
  Population Pyknosed Nuclei (%): 27.37% and 15.38%
  Population Tubulin-Different-Phenotype (%): 20.51% and 12.09%
  Total Cell Count: 190 and 221
Fibroblast; [2]
  Population Fragmented Nuclei (%): 8.24% and 5.79%
  Population Healthy Nuclei (%): 54.95% and 72.97%
  Population Hoechst High Intensity Objects (%): 0%
  Population Membrane Permeable-Phenotype (%): 4% and 3.7%
  Population Mitochondria Different-Phenotype (%): 14% and 13.76%
  Population Mitotic Cells (%): 97.01% and 85.45%
  Population Normal (%): 100%
  Population Pyknosed Nuclei (%): 36.81% and 21.24%
  Population Tubulin-Different-Phenotype (%): 36% and 35.45%
  Total Cell Count: 182 and 259
Fibroblast; [3]
  Population Apoptotic (%): 18.18% and 13.04%
  Population Fragmented Nuclei (%): 9.76% and 2.67%
  Population Healthy Nuclei (%): 74.15% and 87.11%
  Population Hoechst High Intensity Objects (%): 0%
  Population Membrane Permeable-Phenotype (%): 4.61% and 1.53%
  Population Mitochondria Different-Phenotype (%): 7.89% and 4.59%
  Population Mitotic Cells (%): 81.82% and 86.96%
  Population Normal (%): 100%
